Converted amounts (≈) assume the structure as drawn. The source made the active and inactive calls. The rule behind the calls is not given here.
Key:
Cholinesterase = Cholinesterase (Equus caballus, UniProt P81908); test: Inhibition of equine serum BChE using butyrylthiocholine iodide as substrate pretreated for 15 mins followed by substrate addition measured for 6 mins by Ellman's method
Procedure, shortened: (§1)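 Ellman spectrophotometric assay in 0.1 M phosphate buffer pH 8.0 with DTNB, 25 °C. AChE (electric eel, Type V-S) or BChE was preincubated 15 min with compound before adding acetylthiocholine iodide or butyrylthiocholine iodide, respectively. Absorbance change at 412 nm was read for 6 min. Five concentrations were tested in triplicate, corrected by a nonenzymatic blank, with a no-inhibitor reference.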

Staphylococcus aureus [1] = test: Antibacterial activity against Staphylococcus aureus ATCC 29737 assessed as diameter of inhibition zone at 200 ug per disc after 24 hrs by agar disc diffusion method; assay type: functional; details: ATCC 29737, 24 h, read-out: DIZ
Procedure, shortened: (§2)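 Agar disc diffusion. Compounds at 20 mg mL⁻¹ in DMSO, filter-sterilised. 100 µL of 10⁸ CFU mL⁻¹ bacteria spread on nutrient agar. 6 mm discs carried 10 µl (200 µg per disc), with DMSO discs as negative control. Incubation 24 h at 37 °C. Read-out is inhibition zone diameter, mean of 3 repeats (±1 mm).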

Bacillus spizizenii [2] = test: Antibacterial activity against Bacillus subtilis ATCC 6633 assessed as diameter of inhibition zone at 200 ug per disc after 24 hrs by agar disc diffusion method; assay type: functional; details: ATCC 6633, 24 h, read-out: DIZ; procedure, shortened: as §2
[3] = tested on: Staphylococcus epidermidis; test: Antibacterial activity against Staphylococcus epidermidis ATCC 12228 assessed as diameter of inhibition zone at 200 ug per disc after 24 hrs by agar disc diffusion method; assay type: functional; details: ATCC 12228, 24 h, read-out: DIZ; procedure, shortened: as §2
Staphylococcus aureus [4] = test: Antibacterial activity against Staphylococcus aureus ATCC 29737; assay type: functional
Bacillus spizizenii [5] = test: Antibacterial activity against Bacillus subtilis ATCC 6633; assay type: functional
[6] = tested on: Staphylococcus epidermidis; test: Antibacterial activity against Staphylococcus epidermidis ATCC 12228; assay type: functional
Salmonella paratyphi [7] = test: Antibacterial activity against Salmonella paratyphi A serotype ATCC 5702 assessed as diameter of inhibition zone at 200 ug per disc after 24 hrs by agar disc diffusion method; assay type: functional, Salmonella enterica subsp. enterica serovar Paratyphi A; details: Salmonella enterica, ATCC 5702, 24 h; read-out: DIZ; procedure, shortened: as §2
Escherichia coli [8] = test: Antibacterial activity against Escherichia coli ATCC 10536 assessed as diameter of inhibition zone at 200 ug per disc after 24 hrs by agar disc diffusion method; assay type: functional; details: ATCC 10536, 24 h, read-out: DIZ; procedure, shortened: as §2
Pseudomonas aeruginosa [9] = test: Antibacterial activity against Pseudomonas aeruginosa ATCC 27853 assessed as diameter of inhibition zone at 200 ug per disc after 24 hrs by agar disc diffusion method; assay type: functional; details: ATCC 27853, 24 h, read-out: DIZ; procedure, shortened: as §2
Klebsiella pneumoniae [10] = test: Antibacterial activity against Klebsiella pneumoniae ATCC 10031 assessed as diameter of inhibition zone at 200 ug per disc after 24 hrs by agar disc diffusion method; assay type: functional; details: ATCC 10031, 24 h, read-out: DIZ; procedure, shortened: as §2
Shigella dysenteriae [11] = test: Antibacterial activity against Shigella dysenteriae PTCC 1188 assessed as diameter of inhibition zone at 200 ug per disc after 24 hrs by agar disc diffusion method; assay type: functional; details: PTCC 1188, 24 h, read-out: DIZ; procedure, shortened: as §2
Proteus vulgaris [12] = test: Antibacterial activity against Proteus vulgaris PTCC 1182 assessed as diameter of inhibition zone at 200 ug per disc after 24 hrs by agar disc diffusion method; assay type: functional; details: PTCC 1182, 24 h, read-out: DIZ; procedure, shortened: as §2
Salmonella paratyphi [13] = test: Antibacterial activity against Salmonella paratyphi A serotype ATCC 5702; assay type: functional, Salmonella enterica subsp. enterica serovar Paratyphi A
Escherichia coli [14] = test: Antibacterial activity against Escherichia coli ATCC 10536; assay type: functional
Pseudomonas aeruginosa [15] = test: Antibacterial activity against Pseudomonas aeruginosa ATCC 27853; assay type: functional
Klebsiella pneumoniae [16] = test: Antibacterial activity against Klebsiella pneumoniae ATCC 10031; assay type: functional
Shigella dysenteriae [17] = test: Antibacterial activity against Shigella dysenteriae PTCC 1188; assay type: functional
Proteus vulgaris [18] = test: Antibacterial activity against Proteus vulgaris PTCC 1182; assay type: functional
Candida albicans [19] = test: Antifungal activity against Candida albicans ATCC 10231 assessed as diameter of inhibition zone at 200 ug per disc after 48 hrs by agar disc diffusion method; assay type: functional; details: ATCC 10231, 48 h, read-out: DIZ
Procedure, shortened: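 Yeast tested by agar disc diffusion. Compounds at 20 mg mL⁻¹ in DMSO, filter-sterilised. 6 mm discs carried 10 µl (200 µg per disc), with DMSO discs as negative control. Incubation 48 h at 30 °C. Zone diameter was averaged over 3 repeats (±1 mm).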

Aspergillus niger [20] = test: Antifungal activity against Aspergillus niger ATCC 16404 assessed as diameter of inhibition zone at 200 ug per disc after 72 hrs by agar disc diffusion method; assay type: functional; details: ATCC 16404, 72 h, read-out: DIZ
Procedure, shortened: (§3)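 Agar disc diffusion against mold. Compounds at 20 mg mL⁻¹ in DMSO, filter-sterilised. 6 mm discs carried 10 µl (200 µg per disc), with DMSO discs as negative control. Incubation 72 h at 30 °C. Read-out is growth inhibition zone diameter, mean of 3 repeats (±1 mm).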

Aspergillus brasiliensis [21] = test: Antifungal activity against Aspergillus brasiliensis PTCC 5011 assessed as diameter of inhibition zone at 200 ug per disc after 72 hrs by agar disc diffusion method; assay type: functional; details: PTCC 5011, 72 h, read-out: DIZ; procedure, shortened: as §3
Candida albicans [22] = test: Antifungal activity against Candida albicans ATCC 10231; assay type: functional
Aspergillus niger [23] = test: Antifungal activity against Aspergillus niger ATCC 16404; assay type: functional
Aspergillus brasiliensis [24] = test: Antifungal activity against Aspergillus brasiliensis PTCC 5011; assay type: functional
[25] = biological target: Acetylcholinesterase (Electrophorus electricus) (UniProt O42275); test: Inhibition of electric eel AChE using acetylthiocholine iodide as substrate pretreated for 15 mins followed by substrate addition measured for 6 mins by Ellman's method; procedure, shortened: as §1
Sequence of Acetylcholinesterase (Electrophorus electricus) (O42275 24-633 limits assumed): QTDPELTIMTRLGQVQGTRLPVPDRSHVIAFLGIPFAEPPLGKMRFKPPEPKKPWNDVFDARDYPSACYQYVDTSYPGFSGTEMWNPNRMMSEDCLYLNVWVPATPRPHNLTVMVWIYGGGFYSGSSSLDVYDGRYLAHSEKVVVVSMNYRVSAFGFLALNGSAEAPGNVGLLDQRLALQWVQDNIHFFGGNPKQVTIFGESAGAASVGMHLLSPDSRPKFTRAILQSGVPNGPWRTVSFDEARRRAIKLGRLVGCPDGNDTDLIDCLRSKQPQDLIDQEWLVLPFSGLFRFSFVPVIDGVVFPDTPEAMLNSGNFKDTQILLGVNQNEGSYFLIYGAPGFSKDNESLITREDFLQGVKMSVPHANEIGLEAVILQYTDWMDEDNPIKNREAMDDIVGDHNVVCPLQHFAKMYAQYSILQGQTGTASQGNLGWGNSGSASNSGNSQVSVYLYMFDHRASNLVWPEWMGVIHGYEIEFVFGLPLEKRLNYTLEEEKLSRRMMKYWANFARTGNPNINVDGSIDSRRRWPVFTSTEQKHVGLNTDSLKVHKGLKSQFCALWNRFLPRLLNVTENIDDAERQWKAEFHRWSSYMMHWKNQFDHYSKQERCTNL

Sequence of Cholinesterase (P81908 whole entry): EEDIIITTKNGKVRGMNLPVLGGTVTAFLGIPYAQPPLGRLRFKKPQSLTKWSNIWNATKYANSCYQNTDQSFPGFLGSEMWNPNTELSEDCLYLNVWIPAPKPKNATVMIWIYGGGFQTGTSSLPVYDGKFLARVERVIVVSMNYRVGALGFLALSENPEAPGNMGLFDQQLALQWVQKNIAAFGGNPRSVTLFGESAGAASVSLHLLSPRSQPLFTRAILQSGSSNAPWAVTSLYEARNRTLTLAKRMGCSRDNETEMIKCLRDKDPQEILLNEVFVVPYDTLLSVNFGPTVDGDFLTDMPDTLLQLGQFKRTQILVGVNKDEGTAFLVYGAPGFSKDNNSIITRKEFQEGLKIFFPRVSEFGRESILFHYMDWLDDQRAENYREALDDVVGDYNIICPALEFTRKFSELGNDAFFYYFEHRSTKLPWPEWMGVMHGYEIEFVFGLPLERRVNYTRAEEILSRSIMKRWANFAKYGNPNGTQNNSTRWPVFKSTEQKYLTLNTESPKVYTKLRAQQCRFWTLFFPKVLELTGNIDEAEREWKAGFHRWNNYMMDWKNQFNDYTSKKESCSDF

O=[N+]([O-])c1cccc(C2CC(c3cc4cc(Br)ccc4o3)=Nc3ccccc3S2)c1 (configuration not stated)
IC50 (Cholinesterase): Not Active | zone of inhibition at 200 µg/disc (Staphylococcus aureus [1]): < 6 mm | zone of inhibition at 200 µg/disc (Bacillus spizizenii [2]): 19 mm | zone of inhibition at 200 µg/disc [3]: < 6 mm | MIC (Staphylococcus aureus [4]): inactive | MIC (Bacillus spizizenii [5]): 12.5 µg/mL (≈ 26.1 µM) | MIC [6]: inactive | zone of inhibition at 200 µg/disc (Salmonella paratyphi [7]): 23 mm | zone of inhibition at 200 µg/disc (Escherichia coli [8]): < 6 mm | zone of inhibition at 200 µg/disc (Pseudomonas aeruginosa [9]): < 6 mm | zone of inhibition at 200 µg/disc (Klebsiella pneumoniae [10]): < 6 mm | zone of inhibition at 200 µg/disc (Shigella dysenteriae [11]): < 6 mm | zone of inhibition at 200 µg/disc (Proteus vulgaris [12]): < 6 mm | MIC (Salmonella paratyphi [13]; Salmonella enterica): 0.5 µg/mL (≈ 1.04 µM) | MIC (Escherichia coli [14]): inactive | MIC (Pseudomonas aeruginosa [15]): inactive | MIC (Klebsiella pneumoniae [16]): inactive | MIC (Shigella dysenteriae [17]): inactive | MIC (Proteus vulgaris [18]): inactive | zone of inhibition at 200 µg/disc (Candida albicans [19]): < 6 mm | zone of inhibition at 200 µg/disc (Aspergillus niger [20]): 20 mm | zone of inhibition at 200 µg/disc (Aspergillus brasiliensis [21]): 23 mm | MIC (Candida albicans [22]): inactive | MIC (Aspergillus niger [23]): 0.25 µg/mL (≈ 0.522 µM) | MIC (Aspergillus brasiliensis [24]): 0.5 µg/mL (≈ 1.04 µM) | inhibition [25]: inactive

Brc1ccc2oc(C3=Nc4ccccc4SC(c4cccc5ccccc45)C3)cc2c1 (configuration not stated)
IC50 (Cholinesterase; read-out: IC50): 17 µM | zone of inhibition at 200 µg/disc (Staphylococcus aureus [1]): 10 mm | zone of inhibition at 200 µg/disc (Bacillus spizizenii [2]): 12 mm | zone of inhibition at 200 µg/disc [3]: < 6 mm | MIC (Staphylococcus aureus [4]): 5 µg/mL (≈ 10.3 µM) | MIC (Bacillus spizizenii [5]): 5 µg/mL (≈ 10.3 µM) | MIC [6]: inactive | zone of inhibition at 200 µg/disc (Salmonella paratyphi [7]): < 6 mm | zone of inhibition at 200 µg/disc (Escherichia coli [8]): < 6 mm | zone of inhibition at 200 µg/disc (Pseudomonas aeruginosa [9]): < 6 mm | zone of inhibition at 200 µg/disc (Klebsiella pneumoniae [10]): < 6 mm | zone of inhibition at 200 µg/disc (Shigella dysenteriae [11]): 14 mm | zone of inhibition at 200 µg/disc (Proteus vulgaris [12]): 19 mm | MIC (Salmonella paratyphi [13]; Salmonella enterica subsp. enterica serovar Paratyphi A): inactive | MIC (Escherichia coli [14]): inactive | MIC (Pseudomonas aeruginosa [15]): inactive | MIC (Klebsiella pneumoniae [16]): inactive | MIC (Shigella dysenteriae [17]): 50 µg/mL (≈ 103 µM) | MIC (Proteus vulgaris [18]): 12.5 µg/mL (≈ 25.8 µM) | zone of inhibition at 200 µg/disc (Candida albicans [19]): 14 mm | zone of inhibition at 200 µg/disc (Aspergillus niger [20]): < 6 mm | zone of inhibition at 200 µg/disc (Aspergillus brasiliensis [21]): < 6 mm | MIC (Candida albicans [22]): 25 µg/mL (≈ 51.6 µM) | MIC (Aspergillus niger [23]): inactive | MIC (Aspergillus brasiliensis [24]): inactive | inhibition [25]: inactive

— ChEMBL document CHEMBL4118244, “Design, synthesis and biological evaluation of benzofuran appended benzothiazepine derivatives as inhibitors of butyrylcholinesterase and antimicrobial agents” (Bioorg Med Chem, 2018)
